Activity calls are given as the source filed them.
Assays:
[1] = molecular target: T1, 5-hydroxytryptamine receptor 2C (Homo sapiens) (UniProt P28335); assay: Intrinsic agonist activity at human 5-HT2CR expressed in CHO cells assessed as induction of intracellular calcium release at 1 nM incubated for 15 mins measured every 1 sec for 120 secs by calcium-4 dye based FLIPR assay; assay type: functional, cell-based
T1 sequence (whole entry): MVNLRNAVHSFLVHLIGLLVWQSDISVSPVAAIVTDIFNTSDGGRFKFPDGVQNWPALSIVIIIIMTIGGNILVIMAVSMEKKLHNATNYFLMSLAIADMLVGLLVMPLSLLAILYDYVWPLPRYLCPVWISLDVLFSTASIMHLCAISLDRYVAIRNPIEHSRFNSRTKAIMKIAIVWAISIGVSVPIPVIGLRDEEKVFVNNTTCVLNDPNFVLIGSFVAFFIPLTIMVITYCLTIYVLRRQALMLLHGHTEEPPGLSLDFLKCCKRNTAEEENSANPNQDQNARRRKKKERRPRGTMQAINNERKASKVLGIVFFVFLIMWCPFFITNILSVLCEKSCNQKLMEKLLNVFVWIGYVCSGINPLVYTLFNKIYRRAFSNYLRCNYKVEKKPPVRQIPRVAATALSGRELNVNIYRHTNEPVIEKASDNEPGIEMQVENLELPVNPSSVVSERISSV
How it was run: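 CHO cells stably expressing human unedited INI 5-HT2CR were plated, serum-starved 3 h, then loaded with Calcium 4 dye plus 2.5 mM probenecid (60 min 37 °C, then 15 min RT). Compound (1 nM) was added; the read after this addition gave intrinsic agonism. 5-HT (10 pM–10 μM) followed 15 min later. FLIPR-TETRA: 10 s baseline, 1 s reads for 120 s after compound and 360 s after 5-HT. Emax came from 4-parameter fits, ≥3 biological replicates in triplicate.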

CHO = assay: Cytotoxicity against CHO cells at 0.1 to 1000 nM after 1 hrs by LDH release assay; assay type: cell-based, Cricetulus griseus; conditions: chinese hamster, 1 µM
How it was run: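 Lactate dehydrogenase release assay for cytotoxicity, compounds tested at 0.1 nM and 1 μM.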

[2] = molecular target: 5-hydroxytryptamine receptor 2A (Homo sapiens, UniProt P28223); assay: Positive allosteric modulation of human 5-HT2AR expressed in CHO cells assessed as increase in 5-HT-induced intracellular calcium release at 0.000001 to 1 uM preincubated for 15 mins followed by 5-HT addition by calcium-4 dye based FLIPR assay; assay type: cell-based
Sequence of 5-hydroxytryptamine receptor 2A (P28223 whole entry): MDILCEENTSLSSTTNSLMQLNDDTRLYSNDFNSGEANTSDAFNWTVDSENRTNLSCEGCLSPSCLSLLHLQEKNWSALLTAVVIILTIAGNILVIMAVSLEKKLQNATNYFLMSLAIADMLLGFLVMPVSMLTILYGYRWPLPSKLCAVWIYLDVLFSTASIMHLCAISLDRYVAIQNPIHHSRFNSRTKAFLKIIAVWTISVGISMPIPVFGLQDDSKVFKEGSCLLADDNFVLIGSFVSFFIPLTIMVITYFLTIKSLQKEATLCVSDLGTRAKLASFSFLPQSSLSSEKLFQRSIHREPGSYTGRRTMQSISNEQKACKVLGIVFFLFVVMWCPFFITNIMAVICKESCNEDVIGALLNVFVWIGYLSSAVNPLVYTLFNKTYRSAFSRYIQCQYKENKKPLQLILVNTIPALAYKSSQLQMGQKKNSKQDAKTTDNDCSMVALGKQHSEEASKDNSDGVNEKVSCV
How it was run: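 Human 5-HT2AR-CHO cells, same calcium assay: Calcium 4 dye with probenecid. Compound (1 pM, 1 nM, 1 μM) was given 15 min before a 5-HT concentration–response (10 pM–10 μM). Peak fluorescence was fit by 4-parameter regression.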

[3] = molecular target: T1, 5-hydroxytryptamine receptor 2C (Homo sapiens); assay: Positive allosteric modulation of human 5-HT2CR expressed in CHO cells assessed as increase in 5-HT-induced intracellular calcium release at 0.000001 to 1 uM preincubated for 15 mins followed by 5-HT addition by calcium-4 dye based FLIPR assay; assay type: functional, cell-based
How it was run: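 CHO cells stably expressing human unedited (INI) 5-HT2CR, passages 6–16, grown at 37 °C in medium with 5% FBS and hygromycin. Plated cells were serum-starved 3 h, then loaded 60 min at 37 °C plus 15 min at room temperature with Calcium 4 dye and 2.5 mM probenecid in HBSS pH 7.4. Compound (1 pM, 1 nM, 1 μM) was added 15 min before 5-HT (10 pM–10 μM), and fluorescence peak height was read.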

[4] = molecular target: 5-hydroxytryptamine receptor 1D (Homo sapiens) (UniProt P28221); assay: Displacement of [3H]-GR125743 from recombinant human 5-HT1DR expressed in HEKT cell membranes at 10 uM after 90 mins by scintillation counting method relative to control
Sequence of 5-hydroxytryptamine receptor 1D (Homo sapiens) (P28221 whole entry): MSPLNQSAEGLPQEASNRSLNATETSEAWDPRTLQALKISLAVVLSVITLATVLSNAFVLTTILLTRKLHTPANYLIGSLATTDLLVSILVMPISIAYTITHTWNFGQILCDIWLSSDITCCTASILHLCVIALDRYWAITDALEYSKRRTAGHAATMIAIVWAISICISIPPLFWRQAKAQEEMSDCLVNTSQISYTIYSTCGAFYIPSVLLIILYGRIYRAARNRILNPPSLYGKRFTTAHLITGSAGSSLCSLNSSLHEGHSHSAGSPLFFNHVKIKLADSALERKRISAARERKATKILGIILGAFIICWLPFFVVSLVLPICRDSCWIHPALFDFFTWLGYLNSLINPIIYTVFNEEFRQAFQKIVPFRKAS

5-HT2A receptor = 5-HT2A receptor (Homo sapiens, UniProt P28223); assay: Displacement of [3H]-Ketanserin from recombinant human 5-HT2AR expressed in HEKT cell membranes at 10 uM after 90 mins by scintillation counting method relative to control; conditions: probe [3H]-Ketanserin
Sequence of 5-HT2A receptor (P28223 whole entry): as the sequence (P28223 whole entry) above

[5] = molecular target: T1, 5-hydroxytryptamine receptor 2C (Homo sapiens); assay: Displacement of [3H]-mesulergine from recombinant human 5-HT2CR expressed in Flp-IN HEK cell membranes at 10 uM after 90 mins by scintillation counting method relative to control
How it was run: (§1)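 Single-concentration screen at 10 μM test compound, each target labelled with the radioligand given in the line. The read-out is mean % inhibition of specific radioligand binding (n = 4). Targets above 50% inhibition went on to full competition isotherms, and Ki came from best-fit IC50 by the Cheng–Prusoff equation.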

[6] = molecular target: 5-hydroxytryptamine receptor 3A (Homo sapiens) (UniProt P46098); assay: Displacement of [3H]-LY278584 from recombinant human 5-HT3R expressed in HEK cell membranes at 10 uM after 90 mins by scintillation counting method relative to control
Sequence of 5-hydroxytryptamine receptor 3A (Homo sapiens) (P46098 whole entry): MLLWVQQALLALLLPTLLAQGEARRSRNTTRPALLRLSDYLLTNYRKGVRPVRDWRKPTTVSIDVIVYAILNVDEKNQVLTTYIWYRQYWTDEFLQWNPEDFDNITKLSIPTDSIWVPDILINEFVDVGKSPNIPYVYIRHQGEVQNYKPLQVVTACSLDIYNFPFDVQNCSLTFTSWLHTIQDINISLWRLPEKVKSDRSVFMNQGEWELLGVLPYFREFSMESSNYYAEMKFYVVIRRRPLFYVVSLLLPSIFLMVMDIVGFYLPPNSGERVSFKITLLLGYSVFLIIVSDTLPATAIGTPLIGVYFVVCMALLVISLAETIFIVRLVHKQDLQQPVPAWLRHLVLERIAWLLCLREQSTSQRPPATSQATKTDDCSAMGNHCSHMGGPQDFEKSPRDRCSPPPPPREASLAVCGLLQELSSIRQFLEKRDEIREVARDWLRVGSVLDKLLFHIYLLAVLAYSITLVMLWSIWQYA

[7] = molecular target: 5-hydroxytryptamine receptor 6 (Homo sapiens) (UniProt P50406); assay: Displacement of [3H]-LSD from recombinant human 5-HT6R expressed in HEK cell membranes at 10 uM after 90 mins by scintillation counting method relative to control
Sequence of 5-hydroxytryptamine receptor 6 (Homo sapiens) (P50406 whole entry): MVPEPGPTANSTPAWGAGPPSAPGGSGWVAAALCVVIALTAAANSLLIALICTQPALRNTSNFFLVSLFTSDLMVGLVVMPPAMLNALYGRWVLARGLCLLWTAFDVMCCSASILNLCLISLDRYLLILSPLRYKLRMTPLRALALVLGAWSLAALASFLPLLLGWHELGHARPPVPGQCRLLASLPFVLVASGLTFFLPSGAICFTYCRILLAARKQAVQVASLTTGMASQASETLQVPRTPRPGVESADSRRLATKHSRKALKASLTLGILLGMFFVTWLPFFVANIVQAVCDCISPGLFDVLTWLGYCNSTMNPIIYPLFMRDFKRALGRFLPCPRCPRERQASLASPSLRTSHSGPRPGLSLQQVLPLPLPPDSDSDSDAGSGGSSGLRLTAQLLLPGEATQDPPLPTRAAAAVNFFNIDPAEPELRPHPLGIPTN

[8] = molecular target: D(1A) dopamine receptor (Homo sapiens) (UniProt P21728); assay: Displacement of [3H]-SCH23390 from recombinant human D1R expressed in HEKT cell membranes at 10 uM after 90 mins by scintillation counting method relative to control
Sequence of D(1A) dopamine receptor (Homo sapiens) (P21728 whole entry): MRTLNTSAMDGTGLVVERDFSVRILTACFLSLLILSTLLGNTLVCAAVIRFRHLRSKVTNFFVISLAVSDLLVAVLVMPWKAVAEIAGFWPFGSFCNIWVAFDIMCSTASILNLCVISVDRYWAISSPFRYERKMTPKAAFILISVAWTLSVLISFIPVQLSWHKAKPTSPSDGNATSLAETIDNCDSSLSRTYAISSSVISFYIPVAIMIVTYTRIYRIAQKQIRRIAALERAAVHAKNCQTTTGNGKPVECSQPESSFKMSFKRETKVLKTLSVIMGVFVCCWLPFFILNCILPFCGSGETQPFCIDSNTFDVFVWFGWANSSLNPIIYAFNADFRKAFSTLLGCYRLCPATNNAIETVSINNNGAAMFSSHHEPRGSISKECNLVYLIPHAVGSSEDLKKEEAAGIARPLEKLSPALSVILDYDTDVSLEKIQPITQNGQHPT

[9] = molecular target: D(2) dopamine receptor (Homo sapiens) (UniProt P14416); assay: Displacement of [3H]-N-methylspiperone from recombinant human D2R expressed in fibroblast membranes at 10 uM after 90 mins by scintillation counting method relative to control; assay type: cell membranes
Sequence of D(2) dopamine receptor (Homo sapiens) (P14416 whole entry): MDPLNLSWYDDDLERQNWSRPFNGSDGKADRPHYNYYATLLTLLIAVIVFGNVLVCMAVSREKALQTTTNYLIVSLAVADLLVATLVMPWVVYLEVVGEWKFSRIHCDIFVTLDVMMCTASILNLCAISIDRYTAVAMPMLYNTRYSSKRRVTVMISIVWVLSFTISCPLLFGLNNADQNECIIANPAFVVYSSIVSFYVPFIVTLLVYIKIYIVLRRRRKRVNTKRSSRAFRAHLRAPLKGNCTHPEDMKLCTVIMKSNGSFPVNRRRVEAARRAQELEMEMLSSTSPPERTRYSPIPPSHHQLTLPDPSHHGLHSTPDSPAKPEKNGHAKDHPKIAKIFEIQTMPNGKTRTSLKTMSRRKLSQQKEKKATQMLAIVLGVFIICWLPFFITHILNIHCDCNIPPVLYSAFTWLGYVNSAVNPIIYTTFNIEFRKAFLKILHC

[10] = molecular target: D(3) dopamine receptor (Homo sapiens) (UniProt P35462); assay: Displacement of [3H]-N-methylspiperone from recombinant human D3R expressed in HEK cell membranes at 10 uM after 90 mins by scintillation counting method relative to control; how it was run: as §1
Sequence of D(3) dopamine receptor (Homo sapiens) (P35462 whole entry): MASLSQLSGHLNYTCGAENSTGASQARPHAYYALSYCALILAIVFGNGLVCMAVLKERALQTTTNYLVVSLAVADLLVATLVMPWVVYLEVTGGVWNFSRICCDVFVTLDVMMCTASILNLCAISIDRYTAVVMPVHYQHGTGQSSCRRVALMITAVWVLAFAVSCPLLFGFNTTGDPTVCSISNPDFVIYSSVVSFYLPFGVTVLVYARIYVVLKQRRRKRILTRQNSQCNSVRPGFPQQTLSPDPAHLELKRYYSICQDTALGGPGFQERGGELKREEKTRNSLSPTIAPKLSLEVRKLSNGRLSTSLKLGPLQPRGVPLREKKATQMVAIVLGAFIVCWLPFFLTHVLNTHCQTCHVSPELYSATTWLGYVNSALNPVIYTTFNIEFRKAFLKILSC

[11] = AUC (0 to infinity) in Sprague-Dawley rat at 10 mg/kg, po administered as single dose; assay type: ADME, organism-based; set-up: dose 10 mg/kg, time infinity, route oral; conditions: in vivo
Rattus norvegicus [12] = assay: Increase in WAY163909-induced suppression of spontaneous locomotor activity in Sprague-Dawley rat assessed as reduction in total vertical activity at 5 mg/kg, ip cotreated with WAY163909 at 15 mins post 5-HT2C antagonist SB242084 treatment measured for 30 mins; assay type: functional, organism-based
How it was run: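 Rats (n = 9–10/group) received SB242084 (1 mg/kg ip) or vehicle (8% 2-hydroxypropyl-β-cyclodextrin) 15 min before ip WAY163909 (1 mg/kg) plus compound (5 mg/kg). They were placed in monitors immediately; ambulations and vertical activity were totalled over 30 min. Analysis: ANOVA with Bonferroni comparisons.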

Rattus norvegicus [13] = assay: Drug discrimination in WAY163909-trained Sprague-Dawley rat assessed as increase in WAY163909-appropriate lever responding at 0.5 mg/kg, ip co-treated with WAY163909 15 mins prior to test relative to control; assay type: functional
How it was run: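 Water-restricted male Sprague–Dawley rats were trained to discriminate WAY163909 (0.75 mg/kg ip, 15 min pretreatment) from saline under FR20, to a criterion of ≥80% correct for 10 sessions. Test doses were given ip 15 min before test: compound alone (0.125–1.0 mg/kg) or compound 0.5 mg/kg plus WAY163909 0.5 mg/kg. Read-out was % drug-lever responding; only rats completing FR20 within 15 min were counted.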

For `CCCCCCCCCCC[C@@H]1CCN[C@H](C(=O)NCC(O)CO)C1` (relative stereo), the Activity [1] was “inactive”, the Activity (CHO) was “Non-Toxic” and the Activity [2] was “Not Active”. For the same compound, the Activity [3] was “Active”, the inhibition [4] was 5.5% and the inhibition at 1.5 h, 10 µM (5-HT2A receptor) was 37.1%. For the same compound, the inhibition [5] was 9.8%, the inhibition [6] was 27% and the inhibition [7] was 18.1%. The inhibition [8] was 29.3%, the inhibition [9] was 28.8% and the inhibition [10] was 71.4%. For the same compound, the AUC [11] was 737 ng·h/mL, the Activity (Rattus norvegicus [12]) was “Active” and the Activity (Rattus norvegicus [13]) was 95%.

Reference: ChEMBL document CHEMBL4308830, “Design, Synthesis, and Characterization of 4-Undecylpiperidine-2-carboxamides as Positive Allosteric Modulators of the Serotonin (5-HT) 5-HT2C Receptor” (J Med Chem, 2018)
